In ChEMBL document CHEMBL3352716 (ACS Med Chem Lett, 2014):

Key:
K562 = experiment: Antiproliferative activity against human K562 cells assessed as growth inhibition after 72 hrs by MTT assay; type: functional, cell-based; conditions: K562, 72 h
Method in brief: (§1)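 MTT proliferation assay on human K562 leukaemia, MCF-7 breast adenocarcinoma, Bel-7402 hepatocellular carcinoma and MGC-803 gastric cancer cells. Drug exposure 72 h. IC50 is the concentration inhibiting 50% of cell growth. Means ± SD, n = 3.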

MCF7 = experiment: Antiproliferative activity against human MCF7 cells assessed as growth inhibition after 72 hrs by MTT assay; type: functional, cell-based; conditions: MCF7, 72 h; method in brief: as §1
[1] = Antiproliferative activity against human Bel7402 cells assessed as growth inhibition after 72 hrs by MTT assay; type: functional, cell-based; conditions: Bel-7402, 72 h; method in brief: as §1
MGC-803 = experiment: Antiproliferative activity against human MGC803 cells assessed as growth inhibition after 72 hrs by MTT assay; type: functional, cell-based; conditions: MGC-803, 72 h; method in brief: as §1
SW-620 = experiment: Anticancer activity against human SW620 cells by MTT assay; type: functional, cell-based
Method in brief: (§2)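 MTT cytotoxicity run on paired parental and transporter-overexpressing lines: SW620 vs ABCB1-overexpressing SW620/AD300, and NCI-H460 vs ABCG2-overexpressing NCI-H460/MX20. IC50 is the concentration inhibiting 50% of cell growth. Concentrations tested up to 100 μM.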

[2] = Anticancer activity against ABCB1-overexpressing human SW620/AD300 cells by MTT assay; type: functional, cell-based; conditions: SW-620; method in brief: as §2
NCI-H460 = experiment: Anticancer activity against human NCI-H460 cells by MTT assay; type: functional, cell-based; method in brief: as §2
[3] = Anticancer activity against ABCG2-overexpressing human NCI-H460/MX20 cells by MTT assay; type: functional, cell-based; method in brief: as §2
[4] = Anticancer activity against human Bel7402 cells assessed as growth inhibition by MTT assay; type: functional, cell-based; conditions: Bel-7402
Method in brief: (§3)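 Toxicity compared on human normal liver L-02 cells and human liver cancer Bel-7402 cells run side by side. Survival curves by MTT after 72 h treatment. IC50 is the concentration inhibiting 50% of cell growth.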

[5] = Cytotoxicity against human L02 cells by MTT assay; type: cell-based; method in brief: as §3
Bel-7402 = experiment: Selectivity index, ratio of IC50 for human L02 cells to ratio of IC50 for human Bel-7402 cells; type: functional
Method in brief: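 Selectivity index is IC50 on normal L-02 liver cells divided by IC50 on Bel-7402 tumour cells. Both IC50 values come from MTT survival curves after 72 h exposure.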

Structure (SMILES) | IC50 (K562) [µM] | IC50 (MCF7) [µM] | IC50 [1] [µM] | IC50 (MGC-803) [µM] | IC50 (SW-620) [µM] | IC50 [2] [µM] | IC50 (NCI-H460) [µM] | IC50 [3] [µM] | IC50 [4] [µM] | IC50 [5] [µM] | Ratio IC50 (Bel-7402)
C=C1C(=O)[C@]23[C@H](OC(=O)CCC(=O)N[C@@H](Cc4ccc(N(CCCl)CCCl)cc4)C(=O)OC)[C@H]1CC[C@H]2[C@@]12CO[C@@]3(O)[C@@H](O)[C@@H]1C(C)(C)CC[C@@H]2OC(C)=O | 1.73 | 3.63 | 2.56 | 4.71 | – | – | – | – | – | – | –
C=C1C(=O)[C@]23[C@H](OC(=O)CCC(=O)N[C@@H](Cc4ccc(N(CCCl)CCCl)cc4)C(=O)OC)[C@H]1CC[C@H]2[C@@]12CO[C@@]3(O)[C@@H](O)[C@@H]1C(C)(C)CC[C@@H]2O | 9.01 | 14.4 | 8.35 | 9.3 | 14 | 14.9 | 28.4 | > 100 | – | – | –
O=C(O)CCCc1ccc(N(CCCl)CCCl)cc1 [CHLORAMBUCIL] | 60.1 | 80.5 | 49.3 | 134 | – | – | – | – | 49.3 | 106 | 2.14
C=C1C(=O)[C@]23[C@H](OC(=O)[C@H](Cc4ccc(N(CCCl)CCCl)cc4)NC(=O)OC(C)(C)C)[C@H]1CC[C@H]2[C@@]12CO[C@@]3(O)[C@@H](O)[C@@H]1C(C)(C)CC[C@@H]2O | 1.41 | 3.22 | 2.36 | 6.72 | – | – | – | – | – | – | –
C=C1C(=O)[C@]23[C@H](OC(=O)c4ccc(N(CCCl)CCCl)cc4)[C@H]1CC[C@H]2[C@@]12CO[C@@]3(O)[C@@H](O)[C@@H]1C(C)(C)CC[C@@H]2OC(C)=O | 1.35 | 0.91 | 2.41 | 3.76 | – | – | – | – | – | – | –
C=C1C(=O)[C@]23[C@H](OC(=O)CCCC(=O)N[C@@H](Cc4ccc(N(CCCl)CCCl)cc4)C(=O)OC)[C@H]1CC[C@H]2[C@@]12CO[C@@]3(O)[C@@H](O)[C@@H]1C(C)(C)CC[C@@H]2O | 5.74 | 12.9 | 7.91 | 6.92 | – | – | – | – | – | – | –
N[C@@H](Cc1ccc(N(CCCl)CCCl)cc1)C(=O)O [MELPHALAN] | 33.4 | 19.6 | 24.8 | 36.9 | – | – | – | – | – | – | –
C=C1C(=O)[C@]23[C@H](OC(=O)[C@H](Cc4ccc(N(CCCl)CCCl)cc4)NC=O)[C@H]1CC[C@H]2[C@@]12CO[C@@]3(O)[C@@H](O)[C@@H]1C(C)(C)CC[C@@H]2O | 7.03 | 14.6 | 3.84 | 7.1 | – | – | – | – | – | – | –
